14 compounds from ChEMBL document CHEMBL2029296 (J Med Chem, 2012) can be followed below.

Broadly, the Ki is the equilibrium dissociation constant of an inhibitor or competing ligand from its target. A high value points to a looser hold on the target. In general, IC50 refers to the concentration needed to halve the response being measured.

Molecules are shown by their SMILES. Calls of active or inactive are those of the source. The calls are words filed in the database; no cut-off is given here.

For one experiment, the target named is Adenosine receptor A2a (Homo sapiens, UniProt P29274). Description: Displacement of [3H]NECA from human A2A adenosine receptor expressed in CHO cell membrane. The class given is cell membranes. (In a radioligand displacement assay an active substance lowers the binding of a labelled ligand.)
Adenosine receptor A2a, sequence (P29274 whole entry): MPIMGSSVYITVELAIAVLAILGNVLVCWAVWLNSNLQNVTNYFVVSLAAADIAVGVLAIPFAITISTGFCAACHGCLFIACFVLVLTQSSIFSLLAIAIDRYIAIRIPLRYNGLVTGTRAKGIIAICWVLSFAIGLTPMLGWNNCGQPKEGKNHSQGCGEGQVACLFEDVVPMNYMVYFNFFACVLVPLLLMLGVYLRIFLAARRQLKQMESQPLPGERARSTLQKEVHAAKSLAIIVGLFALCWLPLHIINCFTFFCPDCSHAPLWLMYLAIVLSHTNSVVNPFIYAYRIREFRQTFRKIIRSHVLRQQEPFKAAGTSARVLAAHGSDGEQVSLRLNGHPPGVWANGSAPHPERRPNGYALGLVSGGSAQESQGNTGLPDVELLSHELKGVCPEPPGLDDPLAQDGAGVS
In another experiment the target is T1, Adenosine receptor A3 (Homo sapiens, UniProt P0DMS8).
T1 sequence (P0DMS8 whole entry): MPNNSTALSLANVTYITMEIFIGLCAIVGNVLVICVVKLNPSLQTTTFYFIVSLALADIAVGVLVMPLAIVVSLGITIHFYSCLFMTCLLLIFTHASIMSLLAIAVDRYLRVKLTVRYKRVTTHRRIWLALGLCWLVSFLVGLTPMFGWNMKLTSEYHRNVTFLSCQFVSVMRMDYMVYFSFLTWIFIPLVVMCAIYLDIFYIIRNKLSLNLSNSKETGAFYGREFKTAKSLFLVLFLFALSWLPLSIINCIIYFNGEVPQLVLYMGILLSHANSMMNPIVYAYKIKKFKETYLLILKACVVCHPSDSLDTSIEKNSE
Description: Displacement of [125I]AB-MECA from human A3 adenosine receptor expressed in CHO cell membrane. The experiment is classed as cell membranes.

Another experiment addresses T2, Adenosine receptor A1 (Homo sapiens, UniProt P30542).
T2 sequence (P30542 whole entry): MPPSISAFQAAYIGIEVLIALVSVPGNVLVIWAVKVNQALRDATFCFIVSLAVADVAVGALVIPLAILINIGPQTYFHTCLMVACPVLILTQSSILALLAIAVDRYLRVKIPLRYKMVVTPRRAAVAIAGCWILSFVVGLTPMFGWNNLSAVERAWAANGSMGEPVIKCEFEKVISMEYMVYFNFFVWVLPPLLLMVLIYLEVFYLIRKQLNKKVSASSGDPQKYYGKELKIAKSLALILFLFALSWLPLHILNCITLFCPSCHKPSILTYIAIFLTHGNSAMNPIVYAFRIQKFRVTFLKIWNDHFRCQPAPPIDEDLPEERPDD
Description: Displacement of [3H]DPCPX from human A1 adenosine receptor expressed in CHO cell membrane. The class given is cell membranes.

Another experiment deals with T3, Adenosine receptor A2b (Homo sapiens, UniProt P29275).
T3 sequence (P29275 whole entry): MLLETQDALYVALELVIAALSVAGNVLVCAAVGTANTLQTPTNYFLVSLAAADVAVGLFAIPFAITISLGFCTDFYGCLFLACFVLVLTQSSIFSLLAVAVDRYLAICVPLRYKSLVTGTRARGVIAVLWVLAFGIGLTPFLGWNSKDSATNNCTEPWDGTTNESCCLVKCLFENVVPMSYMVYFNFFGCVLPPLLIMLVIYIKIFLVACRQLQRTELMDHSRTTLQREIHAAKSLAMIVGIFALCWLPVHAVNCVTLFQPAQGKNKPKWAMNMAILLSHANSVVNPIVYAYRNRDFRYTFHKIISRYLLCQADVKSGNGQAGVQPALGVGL
Description: Antagonist activity at human A2B receptor expressed in CHO cells assessed as inhibition of NECA-mediated cAMP accumulation. The experiment is classed as functional, cell-based. The method in brief: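 hA2B-expressing CHO cells, 48 h after plating, were preincubated 15 min at 37 °C in DMEM with ADA 1 U/mL and Ro20-1724 20 μM. Antagonist (1 nM–10 μM) was added for 15 min at 37 °C, then 100 nM NECA. Reaction stopped with 0.4 N HCl, lysate neutralized with 4 N KOH, and cAMP measured by competitive protein binding.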
In general terms: Cyclic AMP is a second messenger, typically raised through Gs and lowered through Gi signalling.

In experiment [1] the target is T4, Adenosine receptor A2b (Homo sapiens) (UniProt P29275).
T4 sequence (whole entry): T3 sequence (P29275 whole entry)
Description: Antagonist activity at A2B receptor in human Caco2 cells assessed as reversal of NECA-induced cell death at 0.1 to 50 nM after 24 hrs by MTS assay. Particulars: Caco-2. The class given is functional, cell-based. The method in brief: (§1)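 Caco-2 cells grown in DMEM with 10% FBS, 2 mM L-glutamine and penicillin/streptomycin at 37 °C, 5% CO2, seeded at 5000 cells/well. Next day, antagonist (0.1–50 nM) added, alone or 5 min before 100 nM NECA, for 24 h. Viability read by MTS formazan absorbance at 490 nm. Background subtracted, expressed as % untreated control, duplicate or triplicate, ≥3 experiments.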
(In general: Tetrazolium assays rely on reduction of a dye to a coloured formazan, in cell work by metabolically active cells.)

The target in experiment [2] is T4, Adenosine receptor A2b (Homo sapiens). Description: Induction of A2B receptor-mediated cell viability of human Caco2 cells assessed as cell survival at 0.1 to 50 nM after 24 hrs by MTS assay. Conditions: Caco-2. The experiment is classed as cell-based. The method in brief:
as §1

For `O=c1c(-c2ccco2)nnc2n(CCc3ccccc3)c3ccccc3n12`, the results for the Ki at Adenosine receptor A2a, at Adenosine receptor A3 and on Adenosine receptor A1 were 0.0158 µM, over 1000 nM and over 10000 nM, respectively. In addition, on Adenosine receptor A2b, the IC50 is 5.34 nM.
Consider `Oc1c(-c2ccccc2)nnc2nc3ccccc3n12`, for which the inhibition entry in experiment [1] is “Active”. In addition, the Ki was over 1000 nM at Adenosine receptor A3 and 728 nM on Adenosine receptor A1. For the same compound, the result in experiment [2] was inactive. Also, the IC50 at Adenosine receptor A2b amounted to 1.4 nM.
Regarding `Cn1c2ccccc2n2c(=O)c(-c3ccco3)nnc12`, the figures for the Ki at Adenosine receptor A2a, at Adenosine receptor A3 and at Adenosine receptor A1 were 2.61 µM, over 1000 nM and 211 nM, respectively. Further, on Adenosine receptor A2b, the 50% inhibitory concentration (IC50) worked out at 20.4 nM.
As for `O=c1c(-c2ccco2)nnc2n(-c3ccccc3)c3ccccc3n12`, the Ki is 3.28 µM at Adenosine receptor A2a, over 1000 nM at Adenosine receptor A3 and over 10000 nM on Adenosine receptor A1. Also, in experiment [1], the inhibition result is “Active”. At Adenosine receptor A2b, the IC50 is 3200 nM.
The matching figures for `O=c1c(-c2ccco2)nnc2n(-c3ccccc3)c3ccc(Cl)cc3n12`: over 10 µM, over 1000 nM, over 10000 nM, “Active” and 7850 nM.
For the compound `Oc1c(-c2ccco2)nnc2nc3ccccc3n12`, the results for the Ki at Adenosine receptor A3 and on Adenosine receptor A1 were over 1000 nM and 25 nM, respectively. Also, at Adenosine receptor A2b, the IC50 came out at 15.3 nM.
On to `Cn1c2ccccc2n2c(=O)c(-c3ccccc3)nnc12`, for which the Ki was over 10 µM at Adenosine receptor A2a, over 1000 nM on Adenosine receptor A3 and 62 nM at Adenosine receptor A1. Further, the IC50 on Adenosine receptor A2b turned out to be 58 nM.
The matching figures for `O=c1c(-c2ccccc2)nnc2n(Cc3ccccc3)c3ccccc3n12`: over 10 µM, over 1000 nM, 299 nM and 54.3 nM.
The matching figures for `O=c1c(-c2ccccc2)nnc2n(-c3ccccc3)c3ccccc3n12`: over 10 µM, over 1000 nM, 83 nM and 15 nM.
`O=c1c(-c2ccccc2)nnc2n(-c3ccc(Cl)cc3)c3ccccc3n12`: the Ki on Adenosine receptor A2a is over 10 µM; at Adenosine receptor A3, over 1000 nM; at Adenosine receptor A1, 1360 nM. Also, in experiment [1], the inhibition result was “Active”. In addition, the outcome in experiment [2] was inactive. The IC50 on Adenosine receptor A2b is 2.42 nM.
Turning to `O=c1c(-c2ccccc2)nnc2n(CCc3ccccc3)c3ccccc3n12`, the Ki on Adenosine receptor A2a was over 10 µM; on Adenosine receptor A3, 328 nM; at Adenosine receptor A1 it was over 10000 nM. In experiment [1], the inhibition entry is “Active”. Besides, in experiment [2], the result was inactive. Moreover, the IC50 on Adenosine receptor A2b came out at 2.5 nM.
For the compound `O=c1c(-c2ccccc2)nnc2n(-c3ccccc3)c3ccc(Cl)cc3n12`, the Ki at Adenosine receptor A2a is over 10 µM; at Adenosine receptor A3, over 1000 nM; on Adenosine receptor A1, over 10000 nM. The inhibition result in experiment [1] was “Active”. Moreover, the result in experiment [2] was inactive. Further, the IC50 at Adenosine receptor A2b was found to be 3.1 nM.
`O=c1c(-c2ccco2)nnc2n(-c3ccc(Cl)cc3)c3ccccc3n12`: the Ki was 0.0506 µM at Adenosine receptor A2a, 702 nM at Adenosine receptor A3 and over 10000 nM at Adenosine receptor A1. Besides, in experiment [1], the inhibition entry is “Active”. Besides, in experiment [2], the outcome was inactive. Moreover, at Adenosine receptor A2b, the IC50 is 2.11 nM.
As to `O=c1c(-c2ccco2)nnc2n(Cc3ccccc3)c3ccccc3n12`, the figures for the inhibitory constant (Ki) at Adenosine receptor A2a, on Adenosine receptor A3 and on Adenosine receptor A1 were 0.156 µM, over 1000 nM and over 10000 nM, respectively. In addition, the IC50 on Adenosine receptor A2b is 10 nM.
